An excerpt weighted towards active compounds, which were near 1.8% of everything screened.
LMPTP block – LMPTP (human) inhibition | P24666 | recombinant LMPTP-A, OMFP fluorogenic substrate, fluorescence intensity | inhibition, % at 20 µM | 360,000 tested, 0.22% active | AID 651560;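 active = compounds that cut the enzyme signal by at least half of the control window in the single-dose screen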;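 also: plate controls were DMSO wells with enzyme plus substrate for no effect and substrate without enzyme for full effect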
Target sequence (P24666 whole entry, looked up): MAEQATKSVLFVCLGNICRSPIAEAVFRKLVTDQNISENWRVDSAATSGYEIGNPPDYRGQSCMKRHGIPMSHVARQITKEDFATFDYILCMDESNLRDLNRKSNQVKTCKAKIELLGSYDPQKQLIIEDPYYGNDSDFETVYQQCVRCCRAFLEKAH
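Assay system: LMPTP-A enzyme. Input: 0.625 nM LMPTP-A final. Probe or stimulus: 400 µM OMFP. Compound dosing: single 20 µM dose. Schedule: 50 min dark incubation at room temperature. Detection: fluorescence intensity of OMFP turnover product. Read-out: percent inhibition versus substrate-only and uninhibited controls. Benchmarks: no-enzyme low control, uninhibited high control.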
SUMO1 PPI mod – modulators of human SUMO1-mediated protein-protein interactions | P63165 | SUMO1 binding to a labelled peptide, TR-FRET, 1 h | inhibition, % at 20 µM | 360,000 tested, 0.33% active | AID 602429; in the data active = inhibition above about 37%
Target sequence (P63165 whole entry, looked up): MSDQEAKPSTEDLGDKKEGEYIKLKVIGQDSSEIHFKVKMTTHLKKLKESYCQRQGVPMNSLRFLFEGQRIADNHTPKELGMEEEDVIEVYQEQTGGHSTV
STEP inh – inhibitors of human striatal-enriched phosphatase STEP. P54829. recombinant STEP, OMFP fluorogenic substrate, fluorescence. inhibition, % at 20 µM. 360,000 tested, 0.25% active;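 active = inhibition at 20 µM, scaled per plate between control wells, above about 37%, limit read from the data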;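 also: 0% = DMSO with enzyme and substrate and 100% = substrate only without enzyme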
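Assay system: isolated STEP enzyme. Buffer or medium: pH 6.0 Bis-Tris with DTT and Tween 20. Also added: fluorogenic phosphatase substrate OMFP at 25 µM final. Dosing: 20 µM, 1% DMSO. Timing: 20 min reaction, room temperature, in the dark. Measured by: fluorescence intensity, excitation 480 nm, emission 540 nm. Evaluation: normalized % inhibition.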
DNMT1 inh – inhibitors of human DNMT1 | 360,000 tested, 0.83% active | DNMT1 molecular beacon, Hinp1I cleavage, fluorescence | inhibition (reported as % activation of signal), % at 10 µM; in the data active = inhibition above about 50%
Scp1 inh – inhibitors of human Scp-1 phosphatase | inhibition, % at 20 µM | 340,000 tested, 0.88% active | Recombinant Scp1, phosphopeptide, malachite green phosphate absorbance | AID 493091 | Q9GZU7;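 active = inhibition above about 50% at 20 µM, limit read from the data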;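 also: plate controls were DMSO wells with enzyme for no effect and wells lacking enzyme for full effect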
Target sequence (Q9GZU7 76-261 limits assumed): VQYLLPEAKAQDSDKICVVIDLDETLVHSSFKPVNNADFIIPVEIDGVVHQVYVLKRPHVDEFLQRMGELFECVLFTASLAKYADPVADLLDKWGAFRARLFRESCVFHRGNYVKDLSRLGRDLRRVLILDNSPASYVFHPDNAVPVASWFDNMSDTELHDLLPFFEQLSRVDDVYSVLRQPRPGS
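System: SCP-1 catalytic domain; Reagent: Phospho 17-mer peptide substrate; Doses: one concentration, 20 µM, with 1.0% DMSO; Incubation: 45 min room-temperature reaction, 5 min colour, 30 min stabiliser; Signal: Phosphate-binding colour reagent, absorbance read at 630 nm.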
Scp-1 conf – confirmation of human Scp-1 phosphatase inhibitors; inhibition, % at 20 µM; 2,500 tested, 61% active; recombinant SCP-1 catalytic domain, phosphate release, malachite green absorbance; shares compounds with Scp1 inh;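 also: plate controls were DMSO with enzyme for no effect and buffer wells lacking enzyme for full effect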
MG interference – colorimetric interference in Scp-1 counter-screen | shares compounds with Scp1 inh | Colorimetric interference counterscreen, malachite green absorbance 630 nm | apparent inhibition (interference), % at 20 µM | 2,500 tested, under 10 active | AID 540313;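 also: compounds added after enzyme reaction finished so only phosphate colour detection is probed; plate controls were DMSO wells with completed Scp-1 reaction for no effect and substrate wells lacking enzyme for full effect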
Scp-1 Tm shift – validation of human Scp-1 inhibitors by thermal shift binding; shares compounds with Scp1 inh; Recombinant SCP1, Sypro Orange thermal shift Tm; thermal shift relative to vanadate control, % at 40 µM; 1,500 tested, 25% active;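 active = substances whose mean melting-temperature shift, as a percentage of the reference inhibitor's shift, reaches about 5.3%, limit read from the data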;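 also: 0% = Tm of DMSO wells and 100% = Tm with sodium orthovanadate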
DNMT1 inh conf – DNMT1 inhibition confirmation, single concentration; shares compounds with DNMT1 inh; DNMT1 molecular beacon HinP1I cleavage, fluorescence; inhibition, % at 10 µM; 2,300 tested, 8% active; AID 602385;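 active = average inhibition of at least 30% in the single-concentration confirmation test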
DNMT1 interf – shows spectral interference in the DNMT1 beacon assay; AID 602387; activation (fluorescence interference), % at 10 µM; DNMT1 molecular beacon spectral interference counterscreen, fluorescence 485/520; shares compounds with DNMT1 inh; 2,300 tested, 1% active;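 active = activation of at least 30% at 10 µM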;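 also: DNMT1 catalytic domain with a HinP1I cleavage step and a FAM/dabcyl DNA beacon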
* = called active by the depositor; · = no result shown.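 The calls were made as follows, unless noted: active = inhibition of at least 30% at 20 µM; inactive = the rest.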

SMILES	LMPTP block	SUMO1 PPI mod	STEP inh	DNMT1 inh	Scp1 inh	Scp-1 conf	MG interference	Scp-1 Tm shift	others
O=C(CCS(=O)(=O)c1ccc(Br)cc1)NCCc1ccccc1	1.5	12.6	5.8	83.7*	88.0*	62.3*	-15.8	-25.1	DNMT1 inh conf=10.6;DNMT1 interf=3.2
O=C1COc2ccc(C(=O)COC(=O)/C=C/c3ccco3)cc2N1	16.2	-12.6	8.0	57.0*	59.0*	56.8*	-10.1	-14.5	DNMT1 inh conf=4.6;DNMT1 interf=3.4
C#Cc1ccc([C@@H]2C=C(C(=O)O)O[C@H](OCC)[C@H]2CCCO)cc1	-1.2	30.5	11.9	52.4*	52.6*	47.2*	-17.2	-13.0	DNMT1 inh conf=3.2;DNMT1 interf=0.3
CCC(c1nc2ccccc2[nH]1)N(C(=O)C1=NNC(=O)CC1)c1ccccc1 (configuration not stated)	-1.7	1.8	-2.4	-0.2	·	·	·	·
COCCCNC(=O)/C(C#N)=C/c1ccc(OCC(=O)O)c(OC)c1	15.3	26.5	34.3	89.4*	57.1*	60.4*	-9.0	7.5*	DNMT1 inh conf=17.1;DNMT1 interf=0.0
Cc1ccc(CNC(=O)C2(S(=O)(=O)c3ccccc3)CC=CC2)cc1	-1.1	-1.6	2.1	1.6	0.6	·	·	·
CC(O)[C@H]1CNC(=O)C(=O)N1CC1(c2ccccc2)CC1 (some centres not stated)	-0.9	4.8	-1.9	6.3	3.5	·	·	·
O=C(N/N=C/c1ccc2c(c1)OCO2)c1ccc2c(c1)OCCO2	0.4	-8.1	-1.3	1.0	-2.7	·	·	·
COc1ccc2c(c1)c(=O)oc1cc(OCC(=O)N3CCc4ccccc4C3)ccc12	62.1*	24.0	27.2	104.9*	81.3*	68.5*	-18.9	-6.2	DNMT1 inh conf=17.1;DNMT1 interf=-1.9
Cc1ccc(CNC(=O)c2ccc3c(=O)c(O)c(-c4ccc(C)cc4)[nH]c3c2)cc1	-3.9	-3.0	1.8	34.4	55.8*	51.3*	-9.6	-4.6
COc1ccc(OC)c(N=c2ssnc2Cl)c1	34.0	5.9	0.4	-11.9	-1.3	·	·	·
O=C(CCl)Nc1ccccc1C(=O)c1ccccc1	-1.1	11.9	-2.1	16.1	6.6	·	·	·
O=C(Nc1cccc([N+](=O)[O-])c1)c1cccc(C(=O)Nc2cccc([N+](=O)[O-])c2)c1	8.5	70.0*	22.3	86.2*	73.6*	84.7*	-10.7	3.8	DNMT1 inh conf=26.8;DNMT1 interf=2.1
COc1cc(NC(=O)COC(=O)c2ccc(S(=O)(=O)N3CC(C)CC(C)C3)cc2)c(C)cc1[N+](=O)[O-] (configuration not stated)	1.4	10.4	2.1	55.8*	66.9*	34.8*	-10.4	0.6	DNMT1 inh conf=0.0;DNMT1 interf=-0.6
O=C(Nc1ccc(F)cc1)c1cccc(N2C(=O)c3ccccc3C2=O)c1	1.5	20.9	13.3	-0.5	81.7*	55.4*	-5.2	-2.9
COc1cccc2oc3cc(C#CC4(O)CCCCC4)ccc3c(=O)c12	0.5	-2.4	-2.7	-2.7	-8.6	·	·	·
Cc1sc2ncnc(SCC(=O)N3CCCC(C(N)=O)C3)c2c1C (configuration not stated)	-0.1	1.3	22.7	1.1	-10.5	·	·	·
NC(=O)c1ccc(NC(=O)COC(=O)/C=C/c2ccc(Br)o2)cc1	43.0	62.2*	23.9	90.1*	74.1*	68.5*	-4.6	-1.5	DNMT1 inh conf=1.6;DNMT1 interf=-0.2
COc1cccc(NC(=O)COC(=O)c2ccc(S(=O)(=O)NCc3ccco3)cc2)c1	0.8	2.7	3.1	28.5	59.9*	70.1*	-6.5	2.9

Source: PubChem BioAssay
